Data set [1] concerns the target T1, Aromatase (Homo sapiens, UniProt P11511).
T1 sequence (P11511 whole entry): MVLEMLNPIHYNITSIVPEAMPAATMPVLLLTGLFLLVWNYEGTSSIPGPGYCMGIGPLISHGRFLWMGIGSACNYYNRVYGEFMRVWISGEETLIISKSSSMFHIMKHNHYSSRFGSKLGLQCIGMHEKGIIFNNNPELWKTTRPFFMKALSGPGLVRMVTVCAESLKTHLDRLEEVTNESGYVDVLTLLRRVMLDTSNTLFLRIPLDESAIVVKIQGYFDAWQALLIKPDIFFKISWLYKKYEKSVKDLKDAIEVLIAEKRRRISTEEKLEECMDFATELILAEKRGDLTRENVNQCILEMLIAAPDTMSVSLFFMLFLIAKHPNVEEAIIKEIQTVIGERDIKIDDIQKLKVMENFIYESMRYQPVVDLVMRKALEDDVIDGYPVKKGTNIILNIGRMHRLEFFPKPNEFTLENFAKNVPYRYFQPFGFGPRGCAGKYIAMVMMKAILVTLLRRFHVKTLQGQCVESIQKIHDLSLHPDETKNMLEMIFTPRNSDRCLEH

Data set [2] has as its target T2, Cholesterol side-chain cleavage enzyme, mitochondrial (cytochrome P450scc) (Bos taurus, UniProt P00189).
T2 sequence (P00189 whole entry): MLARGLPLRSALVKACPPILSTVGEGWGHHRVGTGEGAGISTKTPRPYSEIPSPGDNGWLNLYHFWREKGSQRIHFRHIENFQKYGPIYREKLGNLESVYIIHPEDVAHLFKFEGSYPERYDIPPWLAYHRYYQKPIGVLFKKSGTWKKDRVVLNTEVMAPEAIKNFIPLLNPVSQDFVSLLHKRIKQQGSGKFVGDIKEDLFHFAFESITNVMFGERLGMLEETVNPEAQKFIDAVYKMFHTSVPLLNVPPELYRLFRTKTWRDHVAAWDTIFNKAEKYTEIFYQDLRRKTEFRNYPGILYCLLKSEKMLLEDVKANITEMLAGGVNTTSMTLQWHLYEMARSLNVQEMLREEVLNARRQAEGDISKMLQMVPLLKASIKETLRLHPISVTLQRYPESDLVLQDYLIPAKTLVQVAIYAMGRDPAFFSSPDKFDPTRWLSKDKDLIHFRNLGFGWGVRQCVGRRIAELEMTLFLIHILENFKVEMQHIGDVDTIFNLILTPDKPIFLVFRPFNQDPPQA
Description: Inhibition of Bovine adrenal cholesterol side chain cleavage cytochrome P450 at 50 ug/mL. To be noted: cattle. In short, it runs like this:
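Bovine adrenal CSCC enzyme (cholesterol to pregnenolone) preparation. Inhibitor at 50 μg/mL, the highest concentration tested. Result is percent inhibition relative to uninhibited control, as the mean of two determinations (variability <10%).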

Data set [3] deals with T1, Aromatase. This is another data set of the same source.
Data set [4] addresses T1, Aromatase. This is another data set of the same source.
Data set [5] concerns the target T1, Aromatase. Nature of the data set: Inhibition of Cytochrome P450 19A1 at 20 ug/mL. The method, boiled down:
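Human placental aromatase preparation. Inhibitor at 20 μg/mL. Result is percent inhibition of androgen aromatization relative to control.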

Take `Nc1ccc(C2CC(=O)NC2=O)cc1` (stereo not given): the IC50 in data set [1] was 10.2 µM; in data set [3] it was 20 µM. Further, the inhibition at 50 ug/mL in data set [2] is 30%.
`CC1(c2ccc(N)cc2)CC(=O)NC1=O` (stereo not given) returned an inhibition constant Ki in data set [4] of 0.8 µM. Further, the 50% inhibitory concentration (IC50) in data set [1] is 10 µM; in data set [3], 12.5 µM. In data set [2], the inhibition at 50 ug/mL is 0%.
On to `CCC1(c2ccc(N)cc2)CC(=O)N(C)C1=O` (stereo not given), for which the inhibition at 50 ug/mL in data set [2] stood at 0%.
In data set [4], `CCC1(c2ccc(N)cc2)CC(=O)NC1=O` (stereo not given) came in with a Ki of 1 µM. Further, the figures for the 50% inhibitory concentration (IC50) in data set [1] and in data set [3] were 8.4 µM and 13.5 µM, respectively. The molecule also yielded an inhibition at 50 ug/mL in data set [2] of 38%.
In turn, `CN1C(=O)CC(C)(c2ccc(N)cc2)C1=O` (stereo not given) registered a Ki in data set [4] of 1.75 µM. Besides, the half-inhibitory concentration (IC50) was determined as 10 µM in data set [1] and 15.7 µM in data set [3]. Moreover, the inhibition at 50 ug/mL in data set [2] stood at 30%.
Regarding `NC(=O)CCc1ccc([N+](=O)[O-])cc1`, the inhibition at 20 µg/mL in data set [5] worked out at 8%. In addition, the inhibition at 50 ug/mL in data set [2] came out at 28%.
As to `NC(=O)CCc1ccc(N)cc1`, in data set [5], at 20 µg/mL the inhibition was 38%. Further, the inhibition at 50 ug/mL in data set [2] came out at 19%.
Regarding `CN1C(=O)CC(c2ccc(N)cc2)C1=O` (stereo not given), the affinity in data set [4] corresponds to a Ki of 1.75 µM. For the same molecule, the IC50 in data set [1] is 10 µM; in data set [3] it was 16.6 µM. For the same molecule, the inhibition at 50 ug/mL in data set [2] was found to be 30%.
As for `CCC1(c2ccc(N)cc2)CCC(=O)NC1=O` (stereo not given) [AMINOGLUTETHIMIDE], the inhibition at 50 ug/mL in data set [2] was determined as 83%.

The IC50 is the concentration that inhibits the measured activity by half. The term inhibition denotes the drop in the measured response relative to a control, in per cent. A low value points to little suppression. For orientation: Ki means the equilibrium dissociation constant of an inhibitor or competing ligand from its target. Read a low Ki as higher affinity.

Values taken from ChEMBL document CHEMBL1123156 (J Med Chem, 1986).
